Activity calls are given as the source filed them.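 How the source made its calls: active means at 30 µM dose, two-repeat average suppression of induced P-selectin signal exceeds 50%; inactive means average suppression 50% or lower.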
System: platelets, A23187-induced P-selectin, flow cytometry
Test: calcium ionophore platelet activation inhibition – cell-based, fluorescence, flow cytometry, platelets, selectivity assay, confirmation (AID 2527)
Conditions: at 30 µM; hits give high values
Method in brief: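 assay system = stimulated platelets | also added = 10 µM A23187 | dosing = single compound dose of 30 µM | times = 20 min compound, 15 min A23187, 20 min stain | technique = flow cytometry, PE anti-P-selectin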

CCCC(=O)Nc1cccc(NC(=O)c2ccccc2Br)c1
inhibition: 3.45% (inactive)

O=C(Nc1cccc(NC(=O)c2ccccc2Cl)c1)c1ccco1
inhibition: 5.95% (inactive)

Source: PubChem BioAssay AID2527 (Broad Institute, 2010)
